# Laboratory results reported in ChEMBL document CHEMBL1138232, “Optimization of naphthalimide-imidazoacridone with potent antitumor activity leading to clinical candidate (HKH40A, RTA 502)” (J Med Chem, 2007).
# How the values were obtained:
# [1] = Apparent volume of distribution in F344 rat at 20 mg/kg, iv; type: ADME, organism-based; parameters: dose 20 mg/kg, route intravenous; conditions: in vivo
# Outline: (§1)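 Single i.v. dose of 20 mg/kg to ncr nu/nu mice and an F344 rat. Plasma concentrations followed over time and fitted by nonlinear regression to give distribution and elimination phases, AUC and apparent volumes of distribution. Detection limit 50 nM.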
# [2] = system: CAKI-1; assay: Antitumor activity against human CAKI-1 cells after 48 hrs; type: functional; conditions: CAKI-1, 48 h
# Outline: (§2)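 Tested in the NCI 60 human tumour cell line screen, with continuous drug exposure for 48 h. Values include LC50 derived from the screen.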
# [3] = system: HCC 2998; assay: Antitumor activity against human HCC2998 cells after 48 hrs; type: functional; conditions: HCC 2998, 48 h; outline: as §2
# [4] = Antitumor activity against human HL60 (TB) cells after 48 hrs; type: functional, HL-60(TB); conditions: HL-60, 48 h; outline: as §2
# [5] = system: HT-29; assay: Antitumor activity against HT29 cells expressing mutated p53; type: functional, cell-based; conditions: Homo sapiens
# Outline: (§3)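 Compounds tested as tri(methanesulfonate) salts, soluble in water and dilute buffers. Human tumour cells carrying wild-type or mutated p53 were exposed for 5 days, and viability was read by MTT assay. GI50, TGI and LC50 were calculated from the MTT data. Values are means ± SD of at least three independent experiments, with coefficients of variation of 10–20%.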
# [6] = system: SK-MEL-5; assay: Antitumor activity against human SK-MEL-5 cells after 48 hrs; type: functional; conditions: SK-MEL-5, 48 h; outline: as §2
# [7] = Drug level in NCR nu/nu mouse plasma at 20 mg/kg, iv after 8 hrs; type: ADME, organism-based; parameters: dose 20 mg/kg, route intravenous; outline: as §1
# [8] = system: MIA PaCa-2; assay: Inhibition of tumor growth in PaCa2 cells xenografted nu/nu mouse at 15 mg/kg; type: functional, Homo sapiens
# Outline: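 PaCa-2 tumour fragments implanted on the flank of nu/nu mice, 10 per group. Intraperitoneal treatment, Q3Dx4, started 12 days post-inoculation at 80 mm3 tumour volume. Tumour growth inhibition measured.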
# [9] = system: U-251; assay: Antitumor activity against human U251 cells after 48 hrs; type: functional; conditions: U-251, 48 h
# Outline: (§4)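 NCI 60 human tumour cell line screen; 48 h continuous drug exposure. Compounds tested as tri(methanesulfonate) salts, soluble in water and dilute buffers. Dilute solutions are light-sensitive and adsorb to glass or quartz.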
# [10] = Apparent volume of distribution in NCR nu/nu mouse at 20 mg/kg, iv; type: ADME, organism-based; parameters: dose 20 mg/kg, route intravenous; conditions: in vivo; outline: as §1
# [11] = system: HOP-92; assay: Antitumor activity against human HOP92 cells after 48 hrs; type: functional; conditions: HOP-92, 48 h; outline: as §2
# [12] = system: MCF7; assay: Antitumor activity against human MCF7 cells after 48 hrs; type: functional; conditions: MCF7, 48 h; outline: as §2
# [13] = system: KM12; assay: Antitumor activity against human KM12 cells after 48 hrs; type: functional; conditions: KM12, 48 h; outline: as §2
# [14] = system: HCT-116; assay: Cell cycle arrest in HCT116 cells assessed as accumulation at Sub G1 phase at 50 nM after 72 hrs; type: functional, Homo sapiens
# Outline: (§5)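 HCT116 cells exposed to 50 nM drug for 72 h, then cell-cycle distribution analysed. Sub-G1, G1, S and G2/M fractions reported as percent of cells, with untreated control cells for comparison.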
# [15] = system: HCT-116; assay: Inhibition of tumor growth in HCT116 cells xenografted in nu/nu mouse; type: functional, Homo sapiens
# Outline: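 HCT116 xenografts in mice; compound given i.v. on a Q3Dx4 schedule, starting when tumours reached 62 mm3. Tumour growth inhibition measured.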
# [16] = system: NCI-H460; assay: Antitumor activity against human NCI-H460 cells after 48 hrs; type: functional; conditions: NCI-H460, 48 h; outline: as §2
# [17] = system: ACHN; assay: Antitumor activity against human ACHN cells after 48 hrs; type: functional; outline: as §2
# [18] = system: SF-295; assay: Antitumor activity against human SF295 cells after 48 hrs; type: functional; conditions: SF-295, 48 h; outline: as §2
# [19] = Antitumor activity against human […] cells after 48 hrs; type: functional; outline: as §2
# [20] = system: RKO; assay: Antitumor activity against human RKO cells expressing wild type p53; type: functional; conditions: read-out: LC50 (the source's name); outline: as §3
# [21] = system: HCT-116; assay: Cell cycle arrest in HCT116 cells assessed as accumulation at S phase at 50 nM after 72 hrs; type: functional, Homo sapiens; outline: as §5
# [22] = system: SF-539; assay: Antitumor activity against human SF539 cells after 48 hrs; type: functional; conditions: SF-539, 48 h; outline: as §2
# [23] = system: OVCAR-5; assay: Antitumor activity against human OVCAR5 cells after 48 hrs; type: functional; conditions: OVCAR-5, 48 h; outline: as §2
# [24] = system: ASPC1; assay: Antitumor activity against p53 null human ASPC1 cells; type: functional, cell-based
# [25] = system: IGROV-1; assay: Antitumor activity against human IGROV1 cells after 48 hrs; type: functional; conditions: IGROV-1, 48 h; outline: as §2
# [26] = system: A498; assay: Antitumor activity against human A498 cells after 48 hrs; type: functional; conditions: A498, 48 h; outline: as §2
# [27] = system: BT-549; assay: Antitumor activity against human BT549 cells after 48 hrs; type: functional; conditions: BT-549, 48 h; outline: as §2
# [28] = Antitumor activity against human NCI-H322 cells after 48 hrs; type: functional; conditions: NCI-H322, 48 h; outline: as §2
# [29] = system: OVCAR-4; assay: Antitumor activity against human OVCAR4 cells after 48 hrs; type: functional; conditions: OVCAR-4, 48 h; outline: as §2
# [30] = system: LOX IMVI; assay: Antitumor activity against human LOX IMVI cells after 48 hrs; type: functional; outline: as §2
# [31] = system: SK-MEL-2; assay: Antitumor activity against human SK-MEL-2 cells after 48 hrs; type: functional; conditions: SK-MEL-2, 48 h; outline: as §2
# [32] = system: UACC-62; assay: Antitumor activity against human UACC62 cells after 48 hrs; type: functional; conditions: UACC-62, 48 h; outline: as §4
# [33] = system: COLO 205; assay: Antitumor activity against human COLO205 cells after 48 hrs; type: functional; conditions: COLO 205, 48 h; outline: as §2
# [34] = read-out: Log LC50 (the source's name) (converted)
smiles,measurement,setting,value
COc1ccc2c(c1)c(=O)c1c(NCCCN3CCN(CCCN4C(=O)c5cccc6cc([N+](=O)[O-])cc(c56)C4=O)CC3)ccc3ncn2c31.CS(=O)(=O)O,Vd,[1],138 L/kg
same,GI50,[2],3.02 nM
same,CC50,[2]; [34],> 1000 nM
same,TGI,[2]; read-out: Log TGI (converted),40.7 nM
same,GI50,[3],11.5 nM
same,CC50,[3]; [34],> 1000 nM
same,TGI,[3]; read-out: Log TGI (converted),> 1000 nM
same,GI50,[4],0.159 nM
same,CC50,[4]; [34],> 1000 nM
same,IC50,[5],80 nM
same,GI50,[6],4.9 nM
same,CC50,[6]; [34],871 nM
same,TGI,[6]; read-out: Log TGI (converted),43.6 nM
same,concentration at 8 h,[7],70 nM
same,inhibition in vivo at 15 mg/kg,[8],53.5%
same,GI50,[9],2.19 nM
same,CC50,[9]; [34],> 1000 nM
same,TGI,[9]; read-out: Log TGI (converted),> 1000 nM
same,Vd,[10],57 L/kg
same,GI50,[11],5.13 nM
same,CC50,[11]; [34],> 1000 nM
same,TGI,[11]; read-out: Log TGI (converted),63.1 nM
same,GI50,[12],4.68 nM
same,CC50,[12]; [34],> 1000 nM
same,TGI,[12]; read-out: Log TGI (converted),> 1000 nM
same,GI50,[13],4.37 nM
same,CC50,[13]; [34],> 1000 nM
same,TGI,[13]; read-out: Log TGI (converted),537 nM
same,Activity,[14],48%
same,TGI,[15],59%
same,GI50,[16],2.57 nM
same,CC50,[16]; [34],> 1000 nM
same,TGI,[16]; read-out: Log TGI (converted),> 1000 nM
same,GI50,[17],0.407 nM
same,CC50,[17]; [34],> 1000 nM
same,TGI,[17]; read-out: Log TGI (converted),63.1 nM
same,GI50,[18],1 nM
same,CC50,[18]; [34],> 1000 nM
same,TGI,[18]; read-out: Log TGI (converted),79.4 nM
same,GI50,[19],4.79 nM
same,CC50,[19]; [34],> 1000 nM
same,TGI,[19]; read-out: Log TGI (converted),> 1000 nM
same,CC50,[20],25 nM
same,Activity,[21],2.3%
same,GI50,[22],2.75 nM
same,CC50,[22]; [34],> 1000 nM
same,TGI,[22]; read-out: Log TGI (converted),25.1 nM
same,GI50,[23],339 nM
same,CC50,[23]; [34],> 1000 nM
same,TGI,[23]; read-out: Log TGI (converted),> 1000 nM
same,IC50,[24],70 nM
same,GI50,[25],3.39 nM
same,CC50,[25]; [34],> 1000 nM
same,TGI,[25]; read-out: Log TGI (converted),51.3 nM
same,GI50,[26],6.61 nM
same,CC50,[26]; [34],> 1000 nM
same,TGI,[26]; read-out: Log TGI (converted),331 nM
same,GI50,[27],3.09 nM
same,CC50,[27]; [34],> 1000 nM
same,TGI,[27]; read-out: Log TGI (converted),53.7 nM
same,GI50,[28],5.89 nM
same,CC50,[28]; [34],> 1000 nM
same,TGI,[28]; read-out: Log TGI (converted),309 nM
same,GI50,[29],4.9 nM
same,CC50,[29]; [34],> 1000 nM
same,TGI,[29]; read-out: Log TGI (converted),87.1 nM
same,GI50,[30],1.86 nM
same,CC50,[30]; [34],> 1000 nM
same,TGI,[30]; read-out: Log TGI (converted),77.6 nM
same,GI50,[31],27.5 nM
same,CC50,[31]; [34],> 1000 nM
same,TGI,[31]; read-out: Log TGI (converted),> 1000 nM
same,GI50,[32],3.31 nM
same,CC50,[32]; [34],> 1000 nM
same,TGI,[32]; read-out: Log TGI (converted),55 nM
same,GI50,[33],6.31 nM
same,CC50,[33]; [34],> 1000 nM
same,TGI,[33]; read-out: Log TGI (converted),> 1000 nM
